According to ChEMBL document CHEMBL4680287, “Ibrexafungerp: An orally active β-1,3-glucan synthesis inhibitor” (Bioorg Med Chem Lett, 2021):
Values after ≈ are worked out from the molar mass of the structure shown.

How the values were obtained:
[1] = Dose normalized AUC in po dosed rat; format: ADME, organism-based; conditions: in vivo
[2] = Half life in rat; format: ADME; conditions: in vivo
Candida albicans [3] = test: Antifungal activity against Candida albicans MY1055 infected in DBA/2 mouse model of disseminated candidiasis assessed as reduction in fungal burden in kidney by measuring log change in colony forming units at 25 mg/kg, po bid for 7 days by TOKA; format: functional; conditions: time 7 day
How it was run: (§1)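 Murine disseminated candidiasis model (TOKA) in mice challenged with C. albicans MY1055 at 2.44 x 10^4 CFU/mouse. Dosed PO, or IP where stated. Kidneys collected aseptically 7 days after challenge and CFUs/g counted. Change in log CFU/g is relative to sham-treated controls; significance by two-tailed t test. Clearance is the percentage of kidneys below the detection limit.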

Aspergillus fumigatus [4] = test: Antifungal activity against Aspergillus fumigatus MF5668 infected in ip dosed DBA/2N mouse assessed as 50% mouse survival administered bid administered for 7 days starting from 15 to 30 mins post infection and measured up to 21 days; conditions: 168 h
Pichia kudriavzevii [5] = test: Antifungal activity against Candida krusei ATCC 6258 assessed as reduction in fungal growth; format: functional
Aspergillus fumigatus [6] = test: Antifungal activity against Aspergillus fumigatus MF5668 infected in DBA/2N mouse assessed as mean survival time at 1.56 mg/kg, ip bid administered for 7 days starting from 15 to 30 mins post infection and measured up to 21 days; format: functional; conditions: time 7 day
How it was run: (§2)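 DBA/2N mice were challenged IV with A. fumigatus MF5668 at 6.7 x 10^5 CFU/mouse, then dosed IP twice daily for 7 days. Survival was followed over a 21-day model, and mean survival time in days was recorded per dose group. A sham-treated control group was run alongside.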

Candida albicans [7] = test: Antifungal activity against Candida albicans MY1055 infected in DBA/2 mouse model of disseminated candidiasis assessed as reduction in fungal burden in kidney by measuring log change in colony forming units at 6.25 mg/kg, po bid for 7 days by TOKA; format: functional; conditions: time 7 day; how it was run: as §1
Aspergillus fumigatus [8] = test: Antifungal activity against Aspergillus fumigatus MF5668 assessed inhibition of fungal growth by measuring morphological changes measured after 24 hrs by microscopy; format: functional; conditions: read-out: MEC
How it was run: (§3)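 Microdilution per CLSI protocols in RPMI medium. Read-out is the minimum effective concentration (MEC). Run without serum and with 50% human serum.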

Candida tropicalis [9] = test: Antifungal activity against Candida tropicalis MY1012 assessed as fungal growth inhibition; format: functional; conditions: read-out: MIC100
Pichia kudriavzevii [10] = test: Antifungal activity against Candida krusei ATCC 6258 assessed as fungal growth inhibition; format: functional; conditions: read-out: MIC100
Aspergillus fumigatus [11] = test: Antifungal activity against Aspergillus fumigatus MF5668 assessed inhibition of fungal growth by measuring morphological changes in presence of 50% human serum measured after 24 hrs by microscopy; format: functional; conditions: read-out: MEC; how it was run: as §3
Nakaseomyces glabratus [12] = test: Antifungal activity against Candida glabrata MY1381 assessed as fungal growth inhibition; format: functional; conditions: read-out: MIC100
Candida albicans [13] = test: Antifungal activity against Candida albicans MY1055 infected in DBA/2 mouse model of disseminated candidiasis assessed as reduction in fungal burden in kidney by measuring log change in colony forming units at 12.5 mg/kg, po bid for 7 days by TOKA; format: functional; conditions: time 7 day; how it was run: as §1
Clavispora lusitaniae [14] = test: Antifungal activity against Clavispora lusitaniae MY1396 assessed as fungal growth inhibition; format: functional; conditions: read-out: MIC100
[15] = Dose normalized AUC in po dosed mouse; format: ADME, organism-based; conditions: in vivo
[16] = Clearance in mouse; format: ADME, organism-based; conditions: in vivo
[17] = Half life in dog; format: ADME, Canis lupus familiaris; conditions: in vivo
Aspergillus fumigatus [18] = test: Antifungal activity against Aspergillus fumigatus MF5668 infected in DBA/2N mouse assessed as mean survival time at 12.5 mg/kg, ip bid administered for 7 days starting from 15 to 30 mins post infection and measured up to 21 days; format: functional; conditions: time 7 day; how it was run: as §2
[19] = Oral bioavailability in rhesus monkey; format: ADME, organism-based, Macaca mulatta; conditions: in vivo
How it was run: (§4)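 Oral bioavailability calculated as oral AUC normalized to the IV dose, divided by the IV AUC.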

Aspergillus fumigatus [20] = test: Antifungal activity against Aspergillus fumigatus MF5668 infected in DBA/2N mouse assessed as mouse survival at 6.25 mg/kg, ip bid administered for 7 days starting from 15 to 30 mins post infection and measured up to 21 days relative to control; format: functional; conditions: 168 h, time 7 day
How it was run: (§5)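 DBA/2N mice were infected IV with A. fumigatus MF5668 (6.7 x 10^5 CFU/mouse) and treated IP bid for 7 days. Percent survival per dose group was scored at the end of the 21-day survival model and compared with the sham-treated control group.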

Candida tropicalis [21] = test: Antifungal activity against Candida tropicalis MY1012 assessed as reduction in fungal growth; format: functional
[22] = Clearance in dog; format: ADME, Canis lupus familiaris; conditions: in vivo
Clavispora lusitaniae [23] = test: Antifungal activity against Clavispora lusitaniae MY1396 assessed as reduction in fungal growth; format: functional
Candida albicans [24] = test: Antifungal activity against Candida albicans MY1055 assessed as fungal growth inhibition measured after 24 hrs in presence of 50% mouse serum by liquid microdilution method; format: functional
How it was run: (§6)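 Broth microdilution per CLSI protocols in RPMI medium. Read-out is the MIC, the lowest concentration completely inhibiting fungal growth. Run without serum and with added serum.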

Candida albicans [25] = test: Antifungal activity against Candida albicans MY1055 assessed as fungal growth inhibition measured after 24 hrs by liquid microdilution method; format: functional; how it was run: as §6
Aspergillus fumigatus [26] = test: Antifungal activity against Aspergillus fumigatus MF5668 infected in DBA/2N mouse assessed as mouse survival at 12.5 mg/kg, ip bid administered for 7 days starting from 15 to 30 mins post infection and measured up to 21 days relative to control; format: functional; conditions: 168 h, time 7 day; how it was run: as §5
Candida albicans [27] = test: Antifungal activity against Candida albicans MY1055 infected in ip dosed DBA/2 mouse model of disseminated candidiasis assessed as reduction in fungal burden in kidney administered bid for 7 days by TOKA; format: functional; conditions: 168 h, time 7 day; how it was run: as §1
Candida albicans [28] = test: Antifungal activity against Candida albicans MY1055 assessed as fungal growth inhibition in presence of 50% mouse serum; format: functional; conditions: read-out: MIC100; how it was run: as §6
[29] = Half life in rhesus monkey; format: ADME, Macaca mulatta; conditions: in vivo
Candida albicans [30] = test: Antifungal activity against Candida albicans MY1055 infected in DBA/2 mouse model of disseminated candidiasis assessed as reduction in fungal burden in kidney by measuring log change in colony forming units at 12.5 mg/kg, ip bid for 7 days by TOKA; format: functional; conditions: time 7 day; how it was run: as §1
[31] = Inhibition of beta-1,3-glucan synthase in Candida albicans MY1055 microsomal membrane assessed as inhibition of TCA-insoluble material formation using UDP-[3H]-glucose as substrate incubated for 2 hrs in presence of GTP by radioactivity-based assay; format: microsomes, Microsome
How it was run: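 GS IC50 measured using Candida albicans MY1055 microsomal membrane fragments as the enzyme source.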

[32] = Half life in mouse; format: ADME, organism-based; conditions: in vivo
[33] = Oral bioavailability in dog; format: ADME, organism-based, Canis lupus familiaris; conditions: in vivo; how it was run: as §4
Aspergillus fumigatus [34] = test: Antifungal activity against Aspergillus fumigatus MF5668 infected in DBA/2N mouse assessed as mean survival time at 6.25 mg/kg, ip bid administered for 7 days starting from 15 to 30 mins post infection and measured up to 21 days; format: functional; conditions: time 7 day; how it was run: as §2
[35] = Clearance in rhesus monkey; format: ADME, Macaca mulatta; conditions: in vivo
Candida parapsilosis [36] = test: Antifungal activity against Candida parapsilosis ATCC 22019 assessed as reduction in fungal growth; format: functional; conditions: Lodderomyces parapsilosis
Candida albicans [37] = test: Antifungal activity against Candida albicans MY1055 assessed as reduction in fungal growth in presence of 50% mouse serum; format: functional; how it was run: as §6
Candida albicans [38] = test: Antifungal activity against Candida albicans MY1055 assessed as reduction in fungal growth; format: functional; how it was run: as §6
Nakaseomyces glabratus [39] = test: Antifungal activity against Candida glabrata MY1381 assessed as reduction in fungal growth; format: functional
[40] = Clearance in rat; format: ADME; conditions: in vivo
[41] = Oral bioavailability in mouse; format: ADME, organism-based; conditions: in vivo; how it was run: as §4
Aspergillus fumigatus [42] = test: Antifungal activity against Aspergillus fumigatus MF5668 infected in DBA/2N mouse assessed as mean survival time at 3.125 mg/kg, ip bid administered for 7 days starting from 15 to 30 mins post infection and measured up to 21 days; format: functional; conditions: time 7 day; how it was run: as §2
[43] = Dose normalized AUC in po dosed dog; format: ADME, organism-based, Canis lupus familiaris; conditions: in vivo
Aspergillus fumigatus [44] = test: Antifungal activity against Aspergillus fumigatus MF5668 infected in DBA/2N mouse assessed as mouse survival at 3.125 mg/kg, ip bid administered for 7 days starting from 15 to 30 mins post infection and measured up to 21 days relative to control; format: functional; conditions: 168 h, time 7 day; how it was run: as §5
[45] = Dose normalized AUC in po rhesus monkey; format: ADME, organism-based, Macaca mulatta; conditions: in vivo
[46] = Oral bioavailability in rat; format: ADME, organism-based; conditions: in vivo; how it was run: as §4
Aspergillus fumigatus [47] = test: Antifungal activity against Aspergillus fumigatus MF5668 infected in DBA/2N mouse assessed as mouse survival at 1.56 mg/kg, ip bid administered for 7 days starting from 15 to 30 mins post infection and measured up to 21 days relative to control; format: functional; conditions: 168 h, time 7 day; how it was run: as §5
Aspergillus fumigatus [48] = test: Antifungal activity against Aspergillus fumigatus MF5668 infected in ip dosed DBA/2N mouse assessed as 90% mouse survival administered bid administered for 7 days starting from 15 to 30 mins post infection and measured up to 21 days; format: functional; conditions: 168 h, time 7 day
Candida parapsilosis [49] = test: Antifungal activity against Candida parapsilosis ATCC 22019 assessed as fungal growth inhibition; format: functional; conditions: Lodderomyces parapsilosis, read-out: MIC100

CC(C)[C@@H](C)[C@@]1(C)CC[C@]2(C)[C@H]3CC[C@@H]4[C@@]5(COC[C@@]4(C)[C@@H](OC[C@](C)(N)C(C)(C)C)[C@H](n4ncnc4-c4ccncc4)C5)C3=CC[C@@]2(C)[C@@H]1C(=O)O [IBREXAFUNGERP]
AUC/dose [1]: 0.69 µM·kg·h/mg | half-life [2]: 8.3 h | Activity (Candida albicans [3]): -4.6 deltalog10CFU | ED50 (Aspergillus fumigatus [4]): 4.5 mg/kg | MIC50 (Pichia kudriavzevii [5]): 2 µg/mL (≈ 2.74 µM) | MST (Aspergillus fumigatus [6]): 5.1 days | Activity (Candida albicans [7]): -2.2 deltalog10CFU | minimal effective concentration (Aspergillus fumigatus [8]): < 0.03 µg/mL | MIC (Candida tropicalis [9]): 8 µg/mL (≈ 11 µM) | MIC (Pichia kudriavzevii [10]): 4 µg/mL (≈ 5.48 µM) | minimal effective concentration (Aspergillus fumigatus [11]): 0.25 µg/mL | MIC (Nakaseomyces glabratus [12]): 1 µg/mL (≈ 1.37 µM) | Activity (Candida albicans [13]): -3.2 deltalog10CFU | MIC (Clavispora lusitaniae [14]): 2 µg/mL (≈ 2.74 µM) | AUC/dose [15]: 0.59 µM·kg·h/mg | clearance [16]: 14 mL/min/kg | half-life [17]: 11.3 h | MST (Aspergillus fumigatus [18]): 19.4 days | bioavailability [19]: 16% | survival at 6.25 mg/kg (Aspergillus fumigatus [20]): 90% | MIC50 (Candida tropicalis [21]): 1 µg/mL (≈ 1.37 µM) | clearance [22]: 4 mL/min/kg | MIC50 (Clavispora lusitaniae [23]): 1 µg/mL (≈ 1.37 µM) | MIC (Candida albicans [24]): 0.5 µg/mL | MIC (Candida albicans [25]): 0.06 µg/mL (≈ 0.0822 µM) | survival at 12.5 mg/kg (Aspergillus fumigatus [26]): 90% | ED99 (Candida albicans [27]): 0.84 mg/kg | MIC (Candida albicans [28]): 0.5 µg/mL | half-life [29]: 5.7 h | Activity (Candida albicans [30]): -3.99 deltalog10CFU | IC50 [31]: 0.001 µg/mL | half-life [32]: 4.4 h | bioavailability [33]: 18% | MST (Aspergillus fumigatus [34]): 19.2 days | clearance [35]: 11 mL/min/kg | MIC50 (Candida parapsilosis [36]): < 0.03 µg/mL | MIC50 (Candida albicans [37]): 0.25 µg/mL | MIC50 (Candida albicans [38]): < 0.03 µg/mL | MIC50 (Nakaseomyces glabratus [39]): 1 µg/mL (≈ 1.37 µM) | clearance [40]: 8 mL/min/kg | bioavailability [41]: 34% | MST (Aspergillus fumigatus [42]): 12.2 days | AUC/dose [43]: 1.07 µM·kg·h/mg | survival at 3.125 mg/kg (Aspergillus fumigatus [44]): 20% | AUC/dose [45]: 0.33 µM·kg·h/mg | bioavailability [46]: 23% | survival at 1.56 mg/kg (Aspergillus fumigatus [47]): 0% | ED90 (Aspergillus fumigatus [48]): 8.9 mg/kg | MIC (Candida parapsilosis [49]): 0.5 µg/mL (≈ 0.685 µM)
